Measurements reported in the M2OR odorant receptor database.

Columns and labels:
Settings in all cases: stereoisomer not certain
[1] = target: T1, UniProt B2RVX8
T1 sequence (whole entry): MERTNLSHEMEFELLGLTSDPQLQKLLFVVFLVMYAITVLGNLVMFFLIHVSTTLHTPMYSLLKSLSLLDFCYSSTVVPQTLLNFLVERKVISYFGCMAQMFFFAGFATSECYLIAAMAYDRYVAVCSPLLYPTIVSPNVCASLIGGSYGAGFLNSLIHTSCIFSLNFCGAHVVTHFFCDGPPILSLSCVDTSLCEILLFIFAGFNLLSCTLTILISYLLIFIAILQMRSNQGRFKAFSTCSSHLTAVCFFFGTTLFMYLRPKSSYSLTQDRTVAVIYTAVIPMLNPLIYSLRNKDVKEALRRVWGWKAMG
Method in brief: (§1)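 Transient luciferase assays in mammalian cell lines were common, though methods varied by source. The values come from published papers and their supplementary material, with extra details from the original authors when needed. Responsive refers to a measured signal the original authors judged statistically different from baseline, and non-responsive (inactive) to the remainder.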

[2] = target: T2, UniProt E9PVX1
T2 sequence (whole entry): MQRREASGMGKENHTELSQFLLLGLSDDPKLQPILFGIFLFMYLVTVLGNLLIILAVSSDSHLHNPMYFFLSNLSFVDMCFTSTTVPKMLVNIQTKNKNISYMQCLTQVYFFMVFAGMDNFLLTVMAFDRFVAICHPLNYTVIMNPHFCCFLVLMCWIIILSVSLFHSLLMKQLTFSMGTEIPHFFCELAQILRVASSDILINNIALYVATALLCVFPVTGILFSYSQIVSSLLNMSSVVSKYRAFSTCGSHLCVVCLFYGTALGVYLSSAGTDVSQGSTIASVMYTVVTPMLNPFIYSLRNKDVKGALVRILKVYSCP
Method in brief: as §1

[3] = target: T3, UniProt E9PZ66
T3 sequence (whole entry): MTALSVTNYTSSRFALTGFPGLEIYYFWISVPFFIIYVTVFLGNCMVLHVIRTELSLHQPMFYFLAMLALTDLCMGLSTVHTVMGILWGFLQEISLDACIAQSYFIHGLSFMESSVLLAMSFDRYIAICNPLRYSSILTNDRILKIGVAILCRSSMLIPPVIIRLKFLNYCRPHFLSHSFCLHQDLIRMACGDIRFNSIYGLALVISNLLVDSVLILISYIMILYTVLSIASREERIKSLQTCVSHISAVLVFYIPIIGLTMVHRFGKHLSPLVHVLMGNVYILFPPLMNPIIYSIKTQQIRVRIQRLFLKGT
Method in brief: as §1

[4] = target: T4, UniProt E9Q4X7
T4 sequence (whole entry): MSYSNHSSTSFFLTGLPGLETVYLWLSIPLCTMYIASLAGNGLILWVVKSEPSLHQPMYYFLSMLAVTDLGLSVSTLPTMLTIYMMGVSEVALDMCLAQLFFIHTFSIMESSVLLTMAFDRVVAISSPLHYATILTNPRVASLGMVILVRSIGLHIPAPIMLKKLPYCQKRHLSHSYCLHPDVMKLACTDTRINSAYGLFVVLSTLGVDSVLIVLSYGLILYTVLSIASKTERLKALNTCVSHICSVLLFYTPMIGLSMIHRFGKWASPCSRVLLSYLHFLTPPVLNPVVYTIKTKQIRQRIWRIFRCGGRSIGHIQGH
Method in brief: as §1

[5] = target: T5, UniProt E9Q546
T5 sequence (whole entry): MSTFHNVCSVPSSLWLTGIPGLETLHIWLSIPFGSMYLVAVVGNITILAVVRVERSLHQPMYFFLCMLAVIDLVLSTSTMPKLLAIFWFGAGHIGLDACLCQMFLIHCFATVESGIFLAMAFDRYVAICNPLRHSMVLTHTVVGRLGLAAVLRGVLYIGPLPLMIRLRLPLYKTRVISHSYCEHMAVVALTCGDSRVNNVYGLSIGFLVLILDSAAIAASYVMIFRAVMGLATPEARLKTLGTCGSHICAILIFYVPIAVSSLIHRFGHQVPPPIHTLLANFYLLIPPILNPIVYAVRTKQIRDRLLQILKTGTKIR
Method in brief: as §1

[6] = target: T6, UniProt E9Q6Z7
T6 sequence (whole entry): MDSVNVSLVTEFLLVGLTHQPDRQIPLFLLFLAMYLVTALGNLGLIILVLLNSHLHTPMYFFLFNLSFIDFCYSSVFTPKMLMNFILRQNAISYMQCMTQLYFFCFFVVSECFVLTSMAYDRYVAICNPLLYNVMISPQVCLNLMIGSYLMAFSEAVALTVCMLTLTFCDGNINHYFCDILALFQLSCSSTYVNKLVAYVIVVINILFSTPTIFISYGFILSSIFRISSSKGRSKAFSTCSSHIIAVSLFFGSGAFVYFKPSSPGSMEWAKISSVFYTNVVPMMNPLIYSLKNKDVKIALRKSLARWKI
Method in brief: as §1

[7] = target: T7, UniProt K7N609
T7 sequence (whole entry): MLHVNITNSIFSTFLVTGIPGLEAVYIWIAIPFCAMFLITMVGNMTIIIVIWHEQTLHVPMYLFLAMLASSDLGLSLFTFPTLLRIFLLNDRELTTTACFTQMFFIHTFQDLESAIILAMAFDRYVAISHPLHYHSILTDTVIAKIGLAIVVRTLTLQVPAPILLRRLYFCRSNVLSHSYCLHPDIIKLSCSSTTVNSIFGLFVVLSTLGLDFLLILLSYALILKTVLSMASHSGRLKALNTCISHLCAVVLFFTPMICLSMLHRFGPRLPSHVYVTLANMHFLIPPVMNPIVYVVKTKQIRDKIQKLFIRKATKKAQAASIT
Method in brief: as §1

[8] = target: T8, UniProt L7MU75
T8 sequence (whole entry): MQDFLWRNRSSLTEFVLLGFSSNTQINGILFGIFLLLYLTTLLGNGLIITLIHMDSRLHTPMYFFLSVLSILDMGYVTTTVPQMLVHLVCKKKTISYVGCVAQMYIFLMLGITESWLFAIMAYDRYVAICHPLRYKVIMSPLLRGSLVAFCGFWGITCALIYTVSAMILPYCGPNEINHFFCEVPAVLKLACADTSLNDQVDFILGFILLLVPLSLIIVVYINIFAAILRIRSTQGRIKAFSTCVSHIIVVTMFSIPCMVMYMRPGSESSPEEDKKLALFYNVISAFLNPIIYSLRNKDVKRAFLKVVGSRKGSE
Method in brief: as §1

[9] = target: T9, UniProt L7N210
T9 sequence (whole entry): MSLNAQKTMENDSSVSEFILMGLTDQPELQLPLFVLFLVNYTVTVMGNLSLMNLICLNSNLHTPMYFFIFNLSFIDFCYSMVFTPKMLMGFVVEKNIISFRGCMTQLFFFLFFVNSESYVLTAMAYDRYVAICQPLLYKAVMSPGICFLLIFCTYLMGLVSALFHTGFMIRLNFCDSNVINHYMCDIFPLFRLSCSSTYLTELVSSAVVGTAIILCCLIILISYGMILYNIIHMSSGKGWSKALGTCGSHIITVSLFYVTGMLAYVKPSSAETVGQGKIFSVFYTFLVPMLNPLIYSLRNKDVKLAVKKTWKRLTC
Method in brief: as §1

[10] = target: T10, UniProt Q3KPB0
T10 sequence (whole entry): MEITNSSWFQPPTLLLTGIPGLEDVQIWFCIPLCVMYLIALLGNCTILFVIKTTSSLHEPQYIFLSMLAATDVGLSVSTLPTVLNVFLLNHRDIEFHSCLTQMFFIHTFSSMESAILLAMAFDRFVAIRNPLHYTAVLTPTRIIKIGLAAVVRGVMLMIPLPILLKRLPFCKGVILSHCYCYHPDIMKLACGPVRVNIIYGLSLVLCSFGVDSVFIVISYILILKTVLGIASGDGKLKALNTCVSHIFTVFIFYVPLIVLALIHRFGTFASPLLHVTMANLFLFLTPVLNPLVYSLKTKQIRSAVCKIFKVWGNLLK
Method in brief: as §1

[11] = target: T11, UniProt Q3U0P3
T11 sequence (whole entry): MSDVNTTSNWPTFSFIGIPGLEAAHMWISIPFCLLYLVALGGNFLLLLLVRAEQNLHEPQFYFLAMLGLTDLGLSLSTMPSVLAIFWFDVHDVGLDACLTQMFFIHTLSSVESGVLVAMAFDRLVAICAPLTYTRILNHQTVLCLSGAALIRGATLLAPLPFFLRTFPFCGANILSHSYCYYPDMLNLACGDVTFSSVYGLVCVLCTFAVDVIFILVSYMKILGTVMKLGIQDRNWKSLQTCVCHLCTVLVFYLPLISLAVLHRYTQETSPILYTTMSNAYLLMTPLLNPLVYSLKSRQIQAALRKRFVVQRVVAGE
Method in brief: as §1

[12] = target: T12, UniProt Q7TQU8
T12 sequence (whole entry): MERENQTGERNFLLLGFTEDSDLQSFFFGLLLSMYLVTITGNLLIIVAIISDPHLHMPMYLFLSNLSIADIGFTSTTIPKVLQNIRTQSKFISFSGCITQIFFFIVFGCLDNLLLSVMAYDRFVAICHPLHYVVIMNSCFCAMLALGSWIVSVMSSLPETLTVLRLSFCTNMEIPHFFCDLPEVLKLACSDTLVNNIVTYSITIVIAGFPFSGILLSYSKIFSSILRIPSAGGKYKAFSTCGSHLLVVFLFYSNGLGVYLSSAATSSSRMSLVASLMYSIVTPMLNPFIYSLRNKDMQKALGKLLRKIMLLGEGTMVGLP
Method in brief: as §1

[13] = target: T13, UniProt Q7TQV4
T13 sequence (whole entry): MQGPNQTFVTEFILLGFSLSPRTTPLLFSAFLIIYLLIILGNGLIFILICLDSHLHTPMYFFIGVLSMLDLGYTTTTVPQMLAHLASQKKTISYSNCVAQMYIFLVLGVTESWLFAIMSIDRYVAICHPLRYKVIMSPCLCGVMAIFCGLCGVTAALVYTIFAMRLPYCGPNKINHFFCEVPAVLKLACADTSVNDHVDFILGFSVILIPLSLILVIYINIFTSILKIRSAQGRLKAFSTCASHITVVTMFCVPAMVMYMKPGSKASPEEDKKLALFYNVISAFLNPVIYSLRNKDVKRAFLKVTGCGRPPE
Method in brief: as §1

[14] = target: T14, UniProt Q7TR71
T14 sequence (whole entry): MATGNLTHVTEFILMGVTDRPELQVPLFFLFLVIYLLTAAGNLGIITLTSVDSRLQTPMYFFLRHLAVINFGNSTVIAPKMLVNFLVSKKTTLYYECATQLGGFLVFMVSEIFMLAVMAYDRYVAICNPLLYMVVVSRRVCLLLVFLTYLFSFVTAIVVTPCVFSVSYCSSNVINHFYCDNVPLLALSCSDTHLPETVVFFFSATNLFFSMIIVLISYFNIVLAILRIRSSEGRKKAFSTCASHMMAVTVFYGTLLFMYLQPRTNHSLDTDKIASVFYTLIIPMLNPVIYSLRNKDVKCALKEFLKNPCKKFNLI
Method in brief: as §1

[15] = target: T15, UniProt Q7TR79
T15 sequence (whole entry): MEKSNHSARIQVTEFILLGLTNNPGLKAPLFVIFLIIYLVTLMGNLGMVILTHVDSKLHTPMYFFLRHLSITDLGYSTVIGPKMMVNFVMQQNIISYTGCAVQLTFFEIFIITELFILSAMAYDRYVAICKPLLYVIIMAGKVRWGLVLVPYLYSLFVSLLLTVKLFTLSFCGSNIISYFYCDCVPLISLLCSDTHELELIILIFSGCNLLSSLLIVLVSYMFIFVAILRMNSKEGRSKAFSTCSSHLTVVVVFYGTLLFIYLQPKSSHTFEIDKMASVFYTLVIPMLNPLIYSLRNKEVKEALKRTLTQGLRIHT
Method in brief: as §1

[16] = target: T16, UniProt Q7TRA3
T16 sequence (whole entry): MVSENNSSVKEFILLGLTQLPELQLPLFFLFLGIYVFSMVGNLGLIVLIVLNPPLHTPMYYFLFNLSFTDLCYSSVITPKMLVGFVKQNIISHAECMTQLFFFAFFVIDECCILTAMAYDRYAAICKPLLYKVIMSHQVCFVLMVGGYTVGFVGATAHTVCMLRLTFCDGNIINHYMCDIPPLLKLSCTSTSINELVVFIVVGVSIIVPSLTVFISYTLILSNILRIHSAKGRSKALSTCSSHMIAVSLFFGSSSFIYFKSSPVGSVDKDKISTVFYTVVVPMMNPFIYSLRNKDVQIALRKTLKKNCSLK
Method in brief: as §1

[17] = target: T17, UniProt Q7TRE4
T17 sequence (whole entry): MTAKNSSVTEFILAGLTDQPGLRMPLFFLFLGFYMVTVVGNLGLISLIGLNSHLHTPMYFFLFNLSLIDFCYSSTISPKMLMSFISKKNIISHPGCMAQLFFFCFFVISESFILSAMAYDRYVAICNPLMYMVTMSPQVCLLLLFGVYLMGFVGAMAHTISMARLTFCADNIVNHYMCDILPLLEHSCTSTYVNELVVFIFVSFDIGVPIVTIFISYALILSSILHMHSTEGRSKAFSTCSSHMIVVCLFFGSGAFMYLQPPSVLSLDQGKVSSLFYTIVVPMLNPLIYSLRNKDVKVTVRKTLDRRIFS
Method in brief: as §1

Measured: odorant receptor agonist call

C=CCOC(=O)Cc1ccccc1
inactive: all assays above

CCCCCCC(Br)C(=O)O (centres undefined)
not listed: [1] | [7] | [13] | [14] | [16] | [17]
inactive: all other assays above

CCCCC(Br)C(=O)O (centres undefined)
active: [9]
not listed: [1] | [7] | [13] | [14] | [16] | [17]
inactive: all other assays above

O=Cc1ccccc1
not listed: [1] | [7] | [8] | [13] | [14] | [16] | [17]
inactive: all other assays above
